Legend:
[1] = target: T1, Mitogen-activated protein kinase 14 (Homo sapiens, UniProt Q16539); assay: Competitive inhibition of p38alpha MAP kinase (unknown origin) in presence of 100 uM ATP
[2] = target: T1, Mitogen-activated protein kinase 14; assay: Inhibition of p38alpha MAP kinase in human whole blood assessed as inhibition of LPS-induced TNFalpha release by ELISA
[3] = Metabolic stability in human/rat liver microsomes at 1 mg/ml after 180 mins by LC/MS analysis; type: ADME, Microsome; settings: read-out: Stability
In short: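 Rat and human liver microsomes were incubated with microsomal protein standardized to 1 mg/mL. Aliquots were withdrawn immediately after reaction start and at 10, 20, 40, 60, 120 and 180 min, then analysed by LC-MS.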

[4] = target: T1, Mitogen-activated protein kinase 14; assay: Competitive inhibition of p38alpha MAP kinase (unknown origin) at 10 uM in presence of 100 uM ATP
[5] = target: T1, Mitogen-activated protein kinase 14; assay: Inhibition of p38alpha MAP kinase in human whole blood assessed as inhibition of LPS-induced TNFalpha release at 100 uM by ELISA
Liver microsome [6] = assay: Metabolic stability in male rat liver microsomes; type: ADME
In short: (§1)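 Pooled liver microsomes, male and female, from rat and human were incubated separately. Time–concentration profiles of metabolite formation were followed by LC-MS. Incubations were run in triplicate and reported as mean ± SEM.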

Liver microsome [7] = assay: Metabolic stability in female rat liver microsomes; type: ADME; in short: as §1
Liver microsome [8] = assay: Metabolic stability in female human liver microsomes; type: ADME; in short: as §1
Liver microsome [9] = assay: Metabolic stability in male human liver microsomes; type: ADME; in short: as §1

T1 sequence (Q16539 whole entry): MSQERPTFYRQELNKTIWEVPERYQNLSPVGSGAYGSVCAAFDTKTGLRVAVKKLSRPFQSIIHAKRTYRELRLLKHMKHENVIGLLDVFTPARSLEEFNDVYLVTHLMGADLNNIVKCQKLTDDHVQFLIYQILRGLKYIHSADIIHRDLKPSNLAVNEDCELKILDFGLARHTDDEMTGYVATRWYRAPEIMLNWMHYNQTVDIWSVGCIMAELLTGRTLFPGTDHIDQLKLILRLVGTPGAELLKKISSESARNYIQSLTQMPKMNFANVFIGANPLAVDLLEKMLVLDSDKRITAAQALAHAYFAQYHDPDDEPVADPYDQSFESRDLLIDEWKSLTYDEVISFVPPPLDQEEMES

| Structure (SMILES) | IC50 [1] | IC50 [2] | also measured |
| --- | --- | --- | --- |
| Nc1ccc2c(c1)C(=O)c1ccc(Nc3ccc(F)cc3N)cc1OC2 | 151 nM | 1170 nM | – |
| COc1cccc2c1C(=O)c1ccc(Nc3ccc(F)cc3F)cc1OC2 | 280 nM | – | – |
| O=C(Nc1cccc(Nc2ccc3c(c2)OCc2c(OCCN4CCOCC4)cccc2C3=O)c1)c1ccoc1 | 25 nM | 51400 nM | – |
| O=C1c2ccc(OC[C@@H](O)CO)cc2COc2cc(Nc3ccc(F)cc3F)ccc21 | 27 nM | 28200 nM | – |
| O=C1c2ccc(Nc3ccc(F)cc3F)cc2CCc2ccc(OCCCO)cc21 | 13 nM | – | remaining at 3 h [3]: 90% |
| COc1ccc2c(c1)COc1cc(Nc3ccc(F)cc3F)ccc1C2=O | 218 nM | – | – |
| O=C1c2ccc(Nc3ccc(F)cc3F)cc2OCc2c(OCCN3CCOCC3)cccc21 | 34 nM | – | inhibition [5]: 32.2% |
| O=C1c2ccc(OCCC3CCOCC3)cc2COc2cc(Nc3ccc(F)cc3F)ccc21 | 557 nM | – | – |
| O=C1c2ccccc2CCc2cc(Nc3ccc(F)cc3F)ccc21 | 95 nM | 1910 nM | remaining at 3 h [3]: 43%; Stability (Liver microsome [6]): Unstable; Stability (Liver microsome [7]): Unstable; Stability (Liver microsome [8]): Unstable; Stability (Liver microsome [9]): Unstable |
| CN(C)CCOc1ccc2c(c1)COc1cc(Nc3ccc(F)cc3F)ccc1C2=O | 53 nM | 38100 nM | – |
| O=C1c2ccc(Nc3ccc(F)cc3F)cc2OCc2cccc(OC[C@@H](O)CO)c21 | > 10000 nM | – | – |
| Nc1ccccc1Nc1ccc2c(c1)OCc1ccc(OCCN3CCOCC3)cc1C2=O | 107 nM | 490 nM | – |
| Nc1ccc2c(c1)C(=O)c1ccc(Nc3ccccc3F)cc1OC2 | 111 nM | 4540 nM | – |
| O=C(Nc1ccc(F)c(Nc2ccc3c(c2)OCc2c(OCCN4CCOCC4)cccc2C3=O)c1)c1ccccc1 | 10 nM | – | inhibition [5]: 39% |
| O=C1c2ccc(Nc3ccc(F)cc3F)cc2CCc2ccc(OCCO)cc21 | 19 nM | 583 nM | remaining at 3 h [3]: 86% |
| O=C1c2cc(OCCC3CCOCC3)ccc2COc2cc(Nc3ccc(F)cc3F)ccc21 | 79 nM | 364 nM | – |

The next lines start with results.

| IC50 [1] | IC50 [2] | Structure (SMILES) | also measured |
| --- | --- | --- | --- |
| 8 nM | 631 nM | O=C1c2cc(OCCCO)ccc2COc2cc(Nc3ccc(F)cc3F)ccc21 | – |
| 147 nM | 58700 nM | Nc1ccccc1Nc1ccc2c(c1)OCc1cc(OCCN3CCOCC3)ccc1C2=O | – |
| – | 22000 nM | O=C1c2ccccc2COc2cc(Nc3ccc(F)cc3F)ccc21 | – |
| 41 nM | 94800 nM | Nc1cc(F)ccc1Nc1ccc2c(c1)OCc1cc(OCCN3CCOCC3)ccc1C2=O | – |
| 44 nM | 1650 nM | COc1ccc2c(c1)C(=O)c1ccc(Nc3ccc(F)cc3F)cc1CC2 | remaining at 3 h [3]: 85% |
| 205 nM | 683 nM | Nc1ccc2c(c1)C(=O)c1ccc(Nc3ccccc3N)cc1OC2 | – |
| – | 18600 nM | O=C1c2cc(OCCC3CCCCC3)ccc2COc2cc(Nc3ccc(F)cc3F)ccc21 | inhibition [4]: 41.3% |
| 42 nM | – | O=C1c2ccc(Nc3ccc(F)cc3F)cc2OCc2c(OC[C@H](O)CO)cccc21 | inhibition [5]: 48.5% |
| 20 nM | 588 nM | O=C1c2cc(OCCO)ccc2COc2cc(Nc3ccc(F)cc3F)ccc21 | – |
| 43 nM | 1940 nM | Nc1ccc2c(c1)C(=O)c1ccc(Nc3ccc(F)cc3F)cc1OC2 | – |
| 115 nM | 4710 nM | COc1ccc2c(c1)C(=O)c1ccc(Nc3ccc(F)cc3F)cc1OC2 | – |
| 33 nM | 71800 nM | O=C1c2ccc(OCCN3CCOCC3)cc2COc2cc(Nc3ccc(F)cc3F)ccc21 | – |
| 25 nM | 90400 nM | O=C1c2ccc(Nc3ccc(F)cc3F)cc2OCc2c(OC[C@@H](O)CO)cccc21 | – |
| 17 nM | – | O=C(Nc1cc(Nc2ccc3c(c2)OCc2cc(OCCN4CCOCC4)ccc2C3=O)ccc1F)c1ccccc1 | inhibition [5]: 36% |
| 207 nM | 1440 nM | CC1(C)OC[C@@H](COc2ccc3c(c2)C(=O)c2ccc(Nc4ccc(F)cc4F)cc2OC3)O1 | – |
| > 10000 nM | – | O=C1c2ccc(Nc3ccc(F)cc3F)cc2OCc2cccc(OC[C@H](O)CO)c21 | – |
| 122 nM | 1850 nM | O=C1c2cc(O)ccc2COc2cc(Nc3ccc(F)cc3F)ccc21 | – |

Reference: ChEMBL document CHEMBL3085714 (J Med Chem, 2013)
